Activity data for nine molecules are collected here from ChEMBL document CHEMBL1154849, “Bafilomycins produced in culture by Streptomyces spp. isolated from marine habitats are potent inhibitors of autophagy” (2010).

Active and inactive are the calls of the source. No cut-off for these calls is given here.

What all share (type): functional, cell-based
Experiment [1] has as its system MCF7. Briefly: Induction of autophagosome accumulation in human MCF7 cells expressing EGFP-LC3 assessed as punctate EGFP-LC3 level at => 10 nM after 4 hrs by automated microscopy relative to control.
Experiment [2] concerns MCF7. As to the kind of experiment: […] in human MCF7 cells expressing EGFP-LC3 assessed as EGFP levels at 100 nM after 4 hrs by Western blotting relative to control. The gist of the method:
(§1)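 MCF-7 cells expressing EGFP-LC3 were exposed for 4 h to compounds alone or in combinations. Free EGFP band formation, a readout of EGFP-LC3 degradation, was followed by Western blot with anti-GFP antibody.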
On the technique in general: Immunoblotting shows a protein as a band on a membrane.

In experiment [3] the test system is MCF7. As to the kind of experiment: Inhibition of rapamycin-induced autophagy in human MCF7 cells expressing EGFP-LC3 assessed as decrease in EGFP levels at 100 nM after 4 hrs by Western blotting relative to control. The procedure, abridged: as §1
Experiment [4] deals with MCF7. As to the kind of experiment: Induction of autophagosome accumulation in human MCF7 cells expressing EGFP-LC3 assessed as punctate EGFP-LC3 level at => 1 nM after 4 hrs by automated microscopy relative to control.
In experiment [5] the test system is MCF7. As to the kind of experiment: Induction of autophagosome accumulation in human MCF7 cells expressing EGFP-LC3 assessed as punctate EGFP-LC3 level at => 100 nM after 4 hrs by automated microscopy relative to control.
Experiment [6] deals with MCF7. Briefly: Induction of autophagosome accumulation in human MCF7 cells expressing EGFP-LC3 assessed as punctate EGFP-LC3 level at 0.3 nM after 4 hrs by automated microscopy relative to control.
Experiment [7] deals with MCF7. Briefly: […] in human MCF7 cells expressing EGFP-LC3 assessed as EGFP levels at 30 nM after 4 hrs by Western blotting relative to control.

Turning to `CO/C1=C\C(C)=C\[C@@H](C)[C@@H](O)[C@@H](C)C/C(C)=C/C=C/[C@H](OC)[C@@H]([C@@H](C)[C@@H](O)[C@H](C)[C@@]2(OC)C[C@@H](OC)[C@H](C)[C@@H](C(C)C)O2)OC1=O`, the result in the experiment on MCF7 [1] and in the experiment on MCF7 [3] was Active. Moreover, the outcome with MCF7 [2] was inactive.

Consider `CO[C@H]1/C=C/C=C(\C)C[C@H](C)[C@H](O)[C@H](C)/C=C(C)/C=C(\C)C(=O)O[C@@H]1[C@@H](C)[C@@H](O)[C@H](C)[C@@]1(OC)C[C@@H](OC)[C@H](C)[C@@H](C(C)C)O1`, for which the outcome with MCF7 [4] and with MCF7 [3] was Active. Also, the outcome in the experiment on MCF7 [2] was inactive.

Take `CO/C1=C\C(C)=C\[C@@H](C)[C@@H](O)[C@@H](C)C/C(C)=C/C=C/[C@H](OC)[C@@H]([C@@H](C)[C@@H](O)[C@H](C)[C@@]2(O)C[C@@H](O)[C@H](C)[C@@H](C(C)C)O2)OC1=O`: the outcome with MCF7 [4] and with MCF7 [3] was Active. Moreover, the result in the experiment on MCF7 [2] was inactive.

For `CO/C1=C\C(C)=C\[C@@H](C)[C@@H](O)[C@@H](C)C/C(C)=C/C=C/[C@H](OC)[C@@H]([C@@H](C)/C=C(\C)C2=C[C@@H](OC)[C@H](C)[C@@H](C(C)C)O2)OC1=O`, the result in the experiment on MCF7 [5] and with MCF7 [2] was Active. The outcome in the experiment on MCF7 [3] was inactive.

Turning to `CO/C1=C\C(C)=C\[C@@H](C)[C@@H](O)[C@@H](C)C/C(C)=C/C=C/[C@H](OC)[C@@H]([C@@H](C)[C@@H](O)[C@H](C)[C@@]2(O)C[C@@H](OC)[C@H](C)[C@@H](C(C)C)O2)OC1=O` [BAFILOMYCIN G], the result with MCF7 [6] and in the experiment with MCF7 [3] was Active. The result with MCF7 [2] was inactive.

Take `CO/C1=C\C(C)=C\[C@@H](C)[C@@H](O)[C@@H](C)C/C(C)=C/C=C/[C@H](OC)[C@@H]([C@@H](C)[C@@H](O)[C@H](C)[C@@]2(O)C[C@@H](OC(=O)C[C@@H]3SC[C@@H](C(=O)O)NC3=O)[C@H](C)[C@@H](C(C)C)O2)OC1=O`: the result with MCF7 [1] and with MCF7 [3] was Active. Moreover, in the experiment on MCF7 [2], the outcome was inactive.

`CO[C@H]1/C=C/C=C(\C)C[C@H](C)[C@H](O)[C@H](C)/C=C(C)/C=C(\C)C(=O)O[C@@H]1[C@@H](C)[C@@H](O)[C@H](C)C(=O)/C=C/[C@H](C)[C@H](O)C(C)C`: the result with MCF7 [1] and with MCF7 [3] was Active. Besides, the outcome in the experiment on MCF7 [2] was inactive.

Turning to `CO/C1=C\C(C)=C\[C@@H](C)[C@@H](O)[C@@H](C)C/C(C)=C/C=C/[C@H](OC)[C@@H]([C@@H](C)[C@@H](O)[C@H](C)[C@@]2(O)C[C@@H](OC(=O)/C=C/C(=O)NC3=C(O)CCC3=O)[C@H](C)[C@@H](C(C)C)O2)OC1=O`, the outcome with MCF7 [4] and in the experiment with MCF7 [3] was Active. Moreover, the result in the experiment with MCF7 [2] was inactive.

`CO[C@H]1C[C@@H]2CC[C@@H](C)[C@@](O)(O2)C(=O)C(=O)N2CCCC[C@H]2C(=O)O[C@H]([C@H](C)C[C@@H]2CC[C@@H](O)[C@H](OC)C2)CC(=O)[C@H](C)/C=C(\C)[C@@H](O)[C@@H](OC)C(=O)[C@H](C)C[C@H](C)/C=C/C=C/C=C/1C`: in the experiment with MCF7 [7], the result was Active.
